Active and inactive are the calls of the source. No cut-off for these calls is given here.

The first data set relates to Escherichia coli. Description: Binding affinity to Escherichia coli lipid extract liposome membrane at 25 uM by CD spectroscopic analysis. The data set is classed as cell membranes.
Conditions: not given
In a few lines:
(§1)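 CD spectra of 25 μM peptide in 10 mM Tris, 10 mM NaCl, pH 7.4, with 2 mg/mL E. coli total lipid extract or POPC liposomes, equilibrated overnight. Helicity judged at 222 nm. Average of at least three independent experiments.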
In the case of H-KKKKAAFLKLWLKLFAA-NH2, the outcome was Active.
In the case of H-KKKKKAAFAKAWAAFAA-NH2, the result was Active.
On the same count and under the same terms, in the case of H-KKKKKALFLKLWAAFLA-NH2 it was “Active”; in that of H-KKKKKKAAFAAWAAFAA-NH2, “Active”; in that of H-KKKKKKALFALWLAFLA-NH2, “Active”.
On the same count and under the same terms, then H-KKLKAFLKAWAKLFKAL-NH2, with “Active”.

In another data set the test system is Lipid bilayer. The experiment in a line: Binding affinity to terbium(3)-loaded POPC membrane at 10 uM measured for 10 mins by fluorescence assay relative to control.
Conditions: not given
The data set is classed as ADME. A digest of the protocol: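 Tb3+-loaded liposomes, E. coli lipid or POPC, size-exclusion exchanged and diluted to 2.5% (v/v) in dipicolinic acid buffer, stirring. Peptide added at 10 μM. Tb3+ excited at 314 nm, emission at 544 nm recorded for 10 min. Liposome-only signal subtracted, normalized to a 0.1% Triton-lysed control as 100% disruption.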
H-KKKKAAFLKLWLKLFAA-NH2 had an Activity of 25 to 70%.
Consider H-KKKKKALFLKLWAAFLA-NH2, for which the Activity was in the range of 25 to 70%.
For the substance H-KKKKKKALFALWLAFLA-NH2, the Activity lay in the range of 4 to 8%.
On to H-KKLKAFLKAWAKLFKAL-NH2, for which the Activity was in the range of 25 to 70%.

For a further data set, the system named is Lipid bilayer. Description: Binding affinity to POPC membrane at 25 uM by CD spectroscopic analysis. The data set is classed as ADME.
Conditions: not given
In a few lines:
as §1
Regarding H-KKKKAAFLKLWLKLFAA-NH2, the result was Active.
Regarding H-KKKKKAAFAKAWAAFAA-NH2, the Activity result is “Not Active”.
In the case of H-KKKKKALFLKLWAAFLA-NH2, the result was Active.
Turning to H-KKKKKKAAFAAWAAFAA-NH2, the Activity entry is “Not Active”.
H-KKKKKKALFALWLAFLA-NH2: the result was Active.
Turning to H-KKLKAFLKAWAKLFKAL-NH2, the result was Active.

Another data set relates to Escherichia coli. Description: Antibacterial activity against Escherichia coli K-12 measured after 20 hrs by microtiter dilution method. Type of data set: functional. As to conditions: K-12, 20 h. A digest of the protocol: (§2)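 Mueller-Hinton broth microdilution; 2-fold serial dilutions of peptide from 0 to 50 μM incubated 20 h at 37 °C with 50 000 cfu/well from an overnight MHB culture. Bacterial growth read as background-subtracted OD600. MIC recorded as the peptide concentration at which growth is inhibited. P. aeruginosa isolates came from sputum of cystic fibrosis patients with infections persisting after inhaled tobramycin.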
Take H-KKKKAAFLKLWLKLFAA-NH2: the lowest concentration to inhibit growth (MIC) was 12.5 µM.
Still for that read-out and setting: in the case of H-KKKKKAAFAKAWAAFAA-NH2 it was 6.3 µM.
The same measure, in the same setting: in the case of H-KKKKKALFLKLWAAFLA-NH2 it was 3.1 µM; in that of H-KKKKKKAAFAAWAAFAA-NH2, 1.6 µM.
For the substance H-KKKKKKALFALWLAFLA-NH2, it took 12.5 µM to inhibit growth (MIC).
Regarding H-KKLKAFLKAWAKLFKAL-NH2, the MIC is 1.6 µM.

In another data set the test system is Escherichia coli. The experiment in a line: Induction of terbium(3)-loaded Escherichia coli lipid extract liposome membrane disruption at 10 uM measured after 20 mins by fluorescence assay relative to control. Type of data set: cell membranes.
Conditions: not given
H-KKKKAAFLKLWLKLFAA-NH2 came in with an Activity of 40%.
In the case of H-KKKKKALFLKLWAAFLA-NH2, the Activity was found to be 40%.
Same read-out and setting: in the case of H-KKKKKKAAFAAWAAFAA-NH2 it was 35%.
Take H-KKKKKKALFALWLAFLA-NH2: the Activity was found to be 80%.
H-KKLKAFLKAWAKLFKAL-NH2 displayed an Activity of 40%.

The next data set concerns Escherichia coli. Description: Binding affinity to Escherichia coli lipid extract liposome membrane at 10 uM by tryptophan fluorescence method.
Conditions: not given
Type of data set: cell membranes. In a few lines: (§3)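 Peptide at 10 μM in 10 mM Tris, 10 mM NaCl, pH 7.4, with 0.8 mg/mL E. coli total lipid extract or POPC liposomes, equilibrated overnight before recording. Trp excited at 280 nm, emission scanned 300–400 nm. After background subtraction, the wavelength of maximal emission was taken.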
H-KKKKKAAFAKAWAAFAA-NH2: the outcome was Active.
Same read-out and setting: then H-KKKKKKAAFAAWAAFAA-NH2, with “Active”.

The subject of another data set is Pseudomonas aeruginosa. The experiment in a line: Antibacterial activity against tobramycin-pretreated Pseudomonas aeruginosa isolate 330 after 20 hrs by microtiter dilution method. The data set is classed as functional.
Conditions: not given
A digest of the protocol: as §2
In the case of H-KKKKAAFLKLWLKLFAA-NH2, the MIC is above 50 µM.
As to H-KKKKKAAFAKAWAAFAA-NH2, the MIC was 50 µM.
As for H-KKKKKALFLKLWAAFLA-NH2, the MIC stood at 12.5 µM.
For H-KKKKKKAAFAAWAAFAA-NH2, the MIC was 25 µM.
On to H-KKKKKKALFALWLAFLA-NH2, for which the MIC was above 50 µM.
Take H-KKLKAFLKAWAKLFKAL-NH2: the MIC amounted to 6.3 µM.

The subject of another data set is Escherichia coli. The experiment in a line: Binding affinity to Escherichia coli lipid extract liposome membrane at 10 uM by tryptophan fluorescence quenching method. The data set is classed as cell membranes.
Conditions: not given
A digest of the protocol: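 Acrylamide quenching of Trp; peptide 10 μM with 0.8 mg/mL E. coli lipid liposomes. Excitation at 295 nm, emission 310–400 nm. Read-out is the Stern–Volmer slope, with larger slopes meaning more quenching. At least two independent experiments, error given as standard deviation.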
As to H-KKKKKKAAFAAWAAFAA-NH2, the outcome was Active.
Regarding H-KKKKKKALFALWLAFLA-NH2, the result was Active.

Test system in another data set: not listed separately
The experiment in a line: Stability of the compound assessed as Engyodontium album PMSF-pretreated proteinase K-mediated compound hydrolysis at 20 uM incubated for 10 mins at 70 degC by coomassie blue staining-based NuPAGE analysis. As to conditions: parengyodontium album, 1 h, in the assay text read “incubated for up to 1 hr at 37 degC” for “incubated for 10 mins at 70 degC”. The data set is classed as ADME. In a few lines: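 Reactions stopped with 5 mM PMSF; PMSF-preinhibited enzyme served as control. Samples heated 70 °C for 10 min and run on 12% Bis-Tris gels with Coomassie staining. Band density normalized to T0.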
For H-KKKKKAAFAKAWAAFAA-NH2, the Stability result was “Stable”.
Take H-KKKKKKAAFAAWAAFAA-NH2: the Stability result is “Stable”.

Another data set has as its system Pseudomonas aeruginosa. Description: Antibacterial activity against tobramycin-pretreated Pseudomonas aeruginosa isolate 287 measured after 20 hrs by microtiter dilution method. The data set is classed as functional.
Conditions: not given
In a few lines:
as §2
In the case of H-KKKKAAFLKLWLKLFAA-NH2, the MIC was above 50 µM.
Regarding H-KKKKKAAFAKAWAAFAA-NH2, the MIC amounted to 50 µM.
On the same count and under the same terms, then H-KKKKKALFLKLWAAFLA-NH2, with 6.3 µM; and H-KKKKKKAAFAAWAAFAA-NH2, with 3.1 µM.
Take H-KKKKKKALFALWLAFLA-NH2: the MIC stood at 25 µM.
For the substance H-KKLKAFLKAWAKLFKAL-NH2, the MIC came out at 3.1 µM.

The next data set deals with Pseudomonas aeruginosa. The experiment in a line: Antibacterial activity against tobramycin-pretreated Pseudomonas aeruginosa isolate 214 measured after 20 hrs by microtiter dilution method. The data set is classed as functional.
Conditions: not given
A digest of the protocol: as §2
With H-KKKKAAFLKLWLKLFAA-NH2, the MIC is above 50 µM.
H-KKKKKAAFAKAWAAFAA-NH2: the MIC turned out to be 25 µM.
As to H-KKKKKALFLKLWAAFLA-NH2, the MIC is 6.3 µM.
Consider H-KKKKKKAAFAAWAAFAA-NH2, for which the MIC was determined as 3.1 µM.
On to H-KKKKKKALFALWLAFLA-NH2, for which the MIC is 50 µM.
Take H-KKLKAFLKAWAKLFKAL-NH2: the MIC came out at 3.1 µM.

For another data set, the system named is Lipid bilayer. Description: Binding affinity to POPC membrane at 10 uM by tryptophan fluorescence method. The data set is classed as ADME.
Conditions: not given
A digest of the protocol:
as §3
H-KKKKAAFLKLWLKLFAA-NH2: the outcome was Active.
The same measure, in the same setting: then H-KKKKKALFLKLWAAFLA-NH2, with “Active”; and H-KKKKKKALFALWLAFLA-NH2, with “Active”; and H-KKLKAFLKAWAKLFKAL-NH2, with “Active”.

Test system in another data set: not listed separately
The experiment in a line: Hemolytic activity in human RBC assessed as hemolysis at 320 to 640 uM measured after 1 hr. As to conditions: human red blood cells (erythrocytes), read-out: Activity. The data set is classed as ADME, cell-based, Erythrocyte. A digest of the protocol:
(§4)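 Fresh human erythrocytes washed and resuspended in PBS to a final 4% (v/v). Incubated 1 h at 37 °C with 2-fold serial peptide dilutions from 0 to 640 μM. Supernatant absorbance at 540 nm; PBS taken as 0% and 1% Triton as 100% hemolysis. Standard deviation reported; one-way ANOVA applied.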
As for H-KKKKKAAFAKAWAAFAA-NH2, the hemolysis at 1 h, up to 640 µM is below 1%.
Turning to H-KKKKKKAAFAAWAAFAA-NH2, the hemolysis at 1 h, up to 640 µM was below 1%.
H-KKLKAFLKAWAKLFKAL-NH2: the hemolysis at 1 h, up to 640 µM is below 1%.

Test system in a further data set: not listed separately
The experiment in a line: Hemolytic activity in human RBC assessed as hemolysis at 40 uM measured after 1 hr. The following applies: human red blood cells (erythrocytes), read-out: Activity. The data set is classed as ADME, cell-based, Erythrocyte. In a few lines:
as §4
H-KKKKAAFLKLWLKLFAA-NH2: the hemolysis at 1 h, 40 µM stood at 8%.
For the substance H-KKKKKAAFAKAWAAFAA-NH2, the hemolysis at 1 h, 40 µM was found to be 0%.
Turning to H-KKKKKALFLKLWAAFLA-NH2, the hemolysis at 1 h, 40 µM was determined as 49%.
Take H-KKKKKKAAFAAWAAFAA-NH2: the hemolysis at 1 h, 40 µM was determined as 0%.
As to H-KKKKKKALFALWLAFLA-NH2, the hemolysis at 1 h, 40 µM turned out to be 33%.
As for H-KKLKAFLKAWAKLFKAL-NH2, the hemolysis at 1 h, 40 µM stood at 89%.

In the next data set the test system is Pseudomonas aeruginosa. Description: Antibacterial activity against Pseudomonas aeruginosa PAO1 measured after 20 hrs by microtiter dilution method. The data set is classed as functional. The following applies: PAO1, 20 h. A digest of the protocol:
as §2
H-KKKKAAFLKLWLKLFAA-NH2 gave an MIC above 50 µM.
Take H-KKKKKAAFAKAWAAFAA-NH2: 25 µM was the least that counted as inhibitory (MIC).
Substance H-KKKKKALFLKLWAAFLA-NH2 returned an MIC of 12.5 µM.
In turn, H-KKKKKKAAFAAWAAFAA-NH2 returned an MIC of 12.5 µM.
The substance H-KKKKKKALFALWLAFLA-NH2 showed an MIC above 50 µM.
On the same count and under the same terms, then H-KKLKAFLKAWAKLFKAL-NH2, with 3.1 µM.

Another data set concerns Lipid bilayer. Description: Binding affinity to 11,12-BrPC-loaded POPC membrane at 10 uM by tryptophan fluorescence method. Type of data set: ADME.
Conditions: not given
Turning to H-KKKKKKALFALWLAFLA-NH2, the Activity entry was “Not Active”.

The test system of another data set is Pseudomonas aeruginosa. Description: Antibacterial activity against tobramycin-pretreated Pseudomonas aeruginosa isolate 380 after 20 hrs by microtiter dilution method. The data set is classed as functional.
Conditions: not given
A digest of the protocol: as §2
For the substance H-KKKKAAFLKLWLKLFAA-NH2, the MIC was above 50 µM.
H-KKKKKAAFAKAWAAFAA-NH2: the MIC was 50 µM.
In the case of H-KKKKKALFLKLWAAFLA-NH2, the MIC was above 50 µM.
As for H-KKKKKKAAFAAWAAFAA-NH2, the MIC is 12.5 µM.
Same read-out and setting: then H-KKKKKKALFALWLAFLA-NH2, with above 50 µM; and H-KKLKAFLKAWAKLFKAL-NH2, with 1.5 µM.

Values taken from ChEMBL document CHEMBL4364261, “Positive Charge Patterning and Hydrophobicity of Membrane-Active Antimicrobial Peptides as Determinants of Activity, Toxicity, and Pharmacokinetic Stability” (J Med Chem, 2019).
